# Measured values published in ChEMBL document CHEMBL4049423, “Discovery of Novel 1,4-Diacylpiperazines as Selective and Cell-Active eIF4A3 Inhibitors” (J Med Chem, 2017).
# What was measured:
# [1] = biological target: T1, Eukaryotic initiation factor 4A-III (Homo sapiens, UniProt P38919); assay: Inhibition of MLN51-induced full-length human recombinant His6-tagged eIF4A3 RNA dependent ATPase activity expressed in Escherichia coli BL21(DE3) using single stranded poly(U) RNA as substrate after 30 mins by ADP-Glo luminescence assay
# T1 sequence (P38919 whole entry): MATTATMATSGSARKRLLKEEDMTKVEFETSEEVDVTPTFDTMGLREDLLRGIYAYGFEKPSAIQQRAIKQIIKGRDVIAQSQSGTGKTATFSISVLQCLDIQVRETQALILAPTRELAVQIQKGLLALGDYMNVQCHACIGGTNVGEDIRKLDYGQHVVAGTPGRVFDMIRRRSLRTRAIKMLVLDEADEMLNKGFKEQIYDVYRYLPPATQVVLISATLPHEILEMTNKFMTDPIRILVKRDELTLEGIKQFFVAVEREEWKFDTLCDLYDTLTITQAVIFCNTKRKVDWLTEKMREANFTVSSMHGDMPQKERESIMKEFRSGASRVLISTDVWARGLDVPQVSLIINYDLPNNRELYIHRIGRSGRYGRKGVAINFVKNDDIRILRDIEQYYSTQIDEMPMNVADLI
# How it was run: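 ADP-Glo luminescence read-out with 150 nM eIF4A3 plus an equimolar amount of MLN51. Substrates were 35 μM ATP and 1.5 μg/mL poly(U), both at Km. Buffer: 20 mM Tris-HCl pH 7.5, 2.5 mM MgCl2, 100 mM KCl, 1 mM DTT, 0.01% Tween20. Enzyme was added last to start the reaction, then incubated 30 min at room temperature. No-enzyme wells were taken as 100% inhibition and the complete reaction as 0%.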
# [2] = biological target: T1, Eukaryotic initiation factor 4A-III; assay: Inhibition of eIF4A3 (unknown origin) expressed in HEK293T cells assessed as NMD suppression at 10 uM after 6 hrs by luciferase reporter gene assay relative to control; type: cell-based
# How it was run: (§1)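 HEK293T cells were co-transfected (Lipofectamine LTX) with the pGL4.12 SV40-Luc2CP-BGG NMD reporter and a pRL-TK renilla control. After 24 h of transfection, cells were treated with compound for 6 h. Firefly/renilla luciferase ratio was measured by dual-luciferase assay and normalized to DMSO-treated cells, n = 2.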
# [3] = biological target: T1, Eukaryotic initiation factor 4A-III; assay: Inhibition of eIF4A3 (unknown origin) expressed in HEK293T cells assessed as NMD suppression at 3 uM after 6 hrs by luciferase reporter gene assay relative to control; type: cell-based; how it was run: as §1
# [4] = biological target: Eukaryotic initiation factor 4A-I (Homo sapiens, UniProt P60842); assay: Inhibition of eIF4G-induced full-length human recombinant His6-tagged eIF4A1 RNA dependent ATPase activity expressed in Escherichia coli BL21(DE3) using single stranded poly(U) RNA as substrate after 40 mins by ADP-Glo luminescence assay
# Eukaryotic initiation factor 4A-I, sequence (P60842 whole entry): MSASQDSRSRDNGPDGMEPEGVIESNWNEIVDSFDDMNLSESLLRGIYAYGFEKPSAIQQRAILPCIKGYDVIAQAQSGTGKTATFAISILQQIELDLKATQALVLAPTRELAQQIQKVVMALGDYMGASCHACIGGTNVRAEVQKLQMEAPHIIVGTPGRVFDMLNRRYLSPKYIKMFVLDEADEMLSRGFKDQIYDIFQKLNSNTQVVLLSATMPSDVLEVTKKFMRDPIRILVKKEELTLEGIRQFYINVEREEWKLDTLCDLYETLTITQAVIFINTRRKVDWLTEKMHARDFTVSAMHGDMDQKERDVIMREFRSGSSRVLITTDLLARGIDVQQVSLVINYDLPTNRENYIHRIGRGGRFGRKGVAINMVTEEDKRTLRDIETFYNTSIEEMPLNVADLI
# How it was run: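 100 nM eIF4A1 with equimolar eIF4B and eIF4G, 35 μM ATP and 1.5 μg/mL poly(U), both at Km. Buffer: Tris-HCl pH 7.5, MgCl2, KCl, DTT, Tween20. The reaction was started with enzyme and run 40 min at room temperature, with ADP read by ADP-Glo luminescence. No-enzyme wells were set as 100% inhibition.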
# [5] = biological target: Eukaryotic initiation factor 4A-II (Homo sapiens, UniProt Q14240); assay: Inhibition of eIF4G-induced human recombinant His6-tagged eIF4A2 RNA dependent ATPase activity using single stranded poly(U) RNA as substrate after 40 mins by ADP-Glo luminescence assay
# Eukaryotic initiation factor 4A-II, sequence (Q14240 whole entry): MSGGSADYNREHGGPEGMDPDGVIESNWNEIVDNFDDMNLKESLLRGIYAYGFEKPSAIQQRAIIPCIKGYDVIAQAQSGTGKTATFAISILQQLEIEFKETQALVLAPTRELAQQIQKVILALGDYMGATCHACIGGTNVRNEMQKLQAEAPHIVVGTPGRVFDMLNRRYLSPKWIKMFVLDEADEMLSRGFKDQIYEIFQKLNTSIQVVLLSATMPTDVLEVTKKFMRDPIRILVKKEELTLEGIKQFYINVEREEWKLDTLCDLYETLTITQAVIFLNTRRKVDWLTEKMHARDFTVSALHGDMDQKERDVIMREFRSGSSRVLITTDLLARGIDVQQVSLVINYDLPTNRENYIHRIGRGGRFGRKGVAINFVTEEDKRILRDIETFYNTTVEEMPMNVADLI
# How it was run: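 eIF4A2 was a purchased His-tagged human protein, used at 100 nM with equimolar eIF4B and eIF4G. Substrates were 20 μM ATP and 3.0 μg/mL poly(U), both at Km. The reaction was started with enzyme in Tris-HCl pH 7.5/MgCl2/KCl/DTT/Tween20 buffer and run 40 min at room temperature. ADP-Glo read-out, with the no-enzyme control set as 100% inhibition.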
# [6] = biological target: T2, ATP-dependent RNA helicase DHX29 (Homo sapiens, UniProt Q7Z478); assay: Inhibition of human recombinant full-length FLAG-His-tagged DHX29 RNA dependent ATPase activity expressed in baculovirus infected Sf9 insect cells using single stranded poly(U) RNA as substrate after 30 mins by ADP-Glo luminescence assay
# T2 sequence (Q7Z478 whole entry): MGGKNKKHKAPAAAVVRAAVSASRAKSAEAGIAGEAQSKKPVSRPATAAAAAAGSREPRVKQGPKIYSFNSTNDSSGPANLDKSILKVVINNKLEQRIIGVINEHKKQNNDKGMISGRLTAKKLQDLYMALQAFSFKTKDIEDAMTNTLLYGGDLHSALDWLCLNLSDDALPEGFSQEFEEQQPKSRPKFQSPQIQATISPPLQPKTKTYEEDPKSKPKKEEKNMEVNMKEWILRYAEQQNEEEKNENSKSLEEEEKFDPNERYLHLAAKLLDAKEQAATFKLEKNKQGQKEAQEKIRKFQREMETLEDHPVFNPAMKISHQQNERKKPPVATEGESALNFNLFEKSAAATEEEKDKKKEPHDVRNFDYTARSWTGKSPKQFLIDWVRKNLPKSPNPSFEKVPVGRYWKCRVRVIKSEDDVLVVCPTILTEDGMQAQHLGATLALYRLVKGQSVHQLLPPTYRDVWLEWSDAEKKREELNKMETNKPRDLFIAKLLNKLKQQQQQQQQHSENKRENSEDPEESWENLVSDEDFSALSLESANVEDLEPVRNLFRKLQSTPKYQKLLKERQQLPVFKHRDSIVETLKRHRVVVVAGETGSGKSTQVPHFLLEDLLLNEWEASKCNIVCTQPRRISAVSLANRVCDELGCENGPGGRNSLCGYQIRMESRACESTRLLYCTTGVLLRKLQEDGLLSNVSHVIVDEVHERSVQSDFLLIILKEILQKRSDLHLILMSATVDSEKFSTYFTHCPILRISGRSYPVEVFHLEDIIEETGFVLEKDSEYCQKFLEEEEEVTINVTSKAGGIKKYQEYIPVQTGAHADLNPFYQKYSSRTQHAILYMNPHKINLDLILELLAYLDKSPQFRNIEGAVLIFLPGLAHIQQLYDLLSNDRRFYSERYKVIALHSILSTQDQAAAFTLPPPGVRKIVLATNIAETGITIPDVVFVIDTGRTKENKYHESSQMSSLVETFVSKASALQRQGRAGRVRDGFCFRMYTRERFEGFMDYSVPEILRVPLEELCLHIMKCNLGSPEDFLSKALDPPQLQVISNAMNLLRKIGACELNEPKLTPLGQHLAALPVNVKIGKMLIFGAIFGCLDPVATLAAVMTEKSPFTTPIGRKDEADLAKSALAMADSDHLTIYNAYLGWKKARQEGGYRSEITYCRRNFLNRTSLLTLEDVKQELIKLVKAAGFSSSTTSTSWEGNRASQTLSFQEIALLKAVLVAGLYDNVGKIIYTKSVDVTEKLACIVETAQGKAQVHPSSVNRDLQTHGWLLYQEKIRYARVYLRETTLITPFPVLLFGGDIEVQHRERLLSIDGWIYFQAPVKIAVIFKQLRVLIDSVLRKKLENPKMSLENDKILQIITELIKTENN
# How it was run: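 DHX29 was Ni-NTA and Superdex 200 purified and used at 6.4 nM. Substrates were 30 μM ATP and 1.8 μg/mL poly(U), both at Km. Run in pH 7.5 Tris/MgCl2/KCl/DTT/Tween20 buffer, started with enzyme, 30 min at room temperature. ADP detected by ADP-Glo luminescence, with no-enzyme wells as 100% inhibition.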
# [7] = biological target: U5 small nuclear ribonucleoprotein 200 kDa helicase (Homo sapiens, UniProt O75643); assay: Inhibition of human recombinant full-length His-tagged BRR2 RNA dependent ATPase activity expressed in baculovirus infected Sf9 insect cells using single stranded poly(U) RNA as substrate after 30 mins by ADP-Glo luminescence assay
# U5 small nuclear ribonucleoprotein 200 kDa helicase, sequence (O75643 whole entry): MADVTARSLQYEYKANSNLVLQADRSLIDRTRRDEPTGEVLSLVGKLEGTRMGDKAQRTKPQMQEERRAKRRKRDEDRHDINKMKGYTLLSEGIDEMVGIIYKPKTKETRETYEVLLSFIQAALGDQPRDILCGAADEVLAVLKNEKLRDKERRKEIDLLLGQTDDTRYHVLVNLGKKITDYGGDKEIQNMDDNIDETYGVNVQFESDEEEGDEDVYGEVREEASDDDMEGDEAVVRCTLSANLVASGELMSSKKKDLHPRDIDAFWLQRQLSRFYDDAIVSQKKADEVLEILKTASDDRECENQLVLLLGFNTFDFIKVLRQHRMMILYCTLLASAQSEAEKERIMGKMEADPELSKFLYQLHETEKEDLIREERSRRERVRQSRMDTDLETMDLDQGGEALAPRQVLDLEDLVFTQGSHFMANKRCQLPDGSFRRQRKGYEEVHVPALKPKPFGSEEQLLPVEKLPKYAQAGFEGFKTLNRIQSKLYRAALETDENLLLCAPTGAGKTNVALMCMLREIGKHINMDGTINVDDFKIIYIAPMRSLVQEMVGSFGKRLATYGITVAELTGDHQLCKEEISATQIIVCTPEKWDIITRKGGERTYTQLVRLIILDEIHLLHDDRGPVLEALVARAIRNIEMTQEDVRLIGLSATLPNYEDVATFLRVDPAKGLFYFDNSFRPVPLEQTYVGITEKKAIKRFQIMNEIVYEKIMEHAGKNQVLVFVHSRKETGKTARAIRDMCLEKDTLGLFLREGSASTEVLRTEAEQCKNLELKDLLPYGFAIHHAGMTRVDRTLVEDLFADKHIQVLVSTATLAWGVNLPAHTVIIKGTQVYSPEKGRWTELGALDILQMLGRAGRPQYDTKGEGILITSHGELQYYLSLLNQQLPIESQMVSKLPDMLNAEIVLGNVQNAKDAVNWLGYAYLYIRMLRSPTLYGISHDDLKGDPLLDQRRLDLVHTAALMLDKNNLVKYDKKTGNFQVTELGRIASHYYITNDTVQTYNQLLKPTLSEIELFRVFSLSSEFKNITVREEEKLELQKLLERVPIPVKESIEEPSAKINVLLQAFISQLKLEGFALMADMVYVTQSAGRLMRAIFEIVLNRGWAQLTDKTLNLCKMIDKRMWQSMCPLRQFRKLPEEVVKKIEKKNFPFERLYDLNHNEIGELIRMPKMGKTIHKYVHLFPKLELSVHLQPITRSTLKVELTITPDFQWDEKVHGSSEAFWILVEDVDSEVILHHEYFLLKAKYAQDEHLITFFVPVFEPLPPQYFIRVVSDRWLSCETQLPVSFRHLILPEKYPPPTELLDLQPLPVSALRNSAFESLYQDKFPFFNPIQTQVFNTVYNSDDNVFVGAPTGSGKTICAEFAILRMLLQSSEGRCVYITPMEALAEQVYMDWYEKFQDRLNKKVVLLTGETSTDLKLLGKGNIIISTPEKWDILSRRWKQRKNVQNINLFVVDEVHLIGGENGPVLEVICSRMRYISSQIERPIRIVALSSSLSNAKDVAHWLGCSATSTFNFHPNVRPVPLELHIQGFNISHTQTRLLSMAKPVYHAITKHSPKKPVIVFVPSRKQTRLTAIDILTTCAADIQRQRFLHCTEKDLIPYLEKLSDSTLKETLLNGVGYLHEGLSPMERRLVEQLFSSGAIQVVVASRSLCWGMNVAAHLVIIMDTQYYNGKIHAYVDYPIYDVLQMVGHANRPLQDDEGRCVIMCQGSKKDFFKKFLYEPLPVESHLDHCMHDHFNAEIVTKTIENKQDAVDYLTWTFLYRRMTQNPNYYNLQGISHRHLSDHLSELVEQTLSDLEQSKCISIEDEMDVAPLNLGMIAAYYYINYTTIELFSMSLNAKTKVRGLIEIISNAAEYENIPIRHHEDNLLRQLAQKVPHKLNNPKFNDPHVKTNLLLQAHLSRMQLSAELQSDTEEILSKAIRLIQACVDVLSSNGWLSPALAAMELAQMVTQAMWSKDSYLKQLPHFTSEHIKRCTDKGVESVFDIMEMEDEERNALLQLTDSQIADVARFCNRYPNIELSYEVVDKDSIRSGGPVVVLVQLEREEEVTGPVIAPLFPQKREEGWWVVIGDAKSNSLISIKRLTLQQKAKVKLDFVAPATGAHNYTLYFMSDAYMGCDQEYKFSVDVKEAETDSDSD
# How it was run: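 BRR2 was Ni-NTA and gel-filtration purified and used at 6.25 nM. Substrates were 20 μM ATP and 2.5 μg/mL poly(U), both at Km. Buffer: 20 mM Tris-HCl pH 7.5, 2.5 mM MgCl2, 100 mM KCl, 1 mM DTT, 0.01% Tween20. Started with enzyme and incubated 30 min at room temperature, with ADP-Glo luminescence read-out.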
# [8] = biological target: T1, Eukaryotic initiation factor 4A-III; assay: Binding affinity to full-length human recombinant His6-tagged eIF4A3 expressed in Escherichia coli BL21(DE3) by surface plasmon resonance assay
# How it was run: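 eIF4A3 immobilized on CM7 chip by amine coupling (5000–10 000 RU) in HBS-P+ with 1 mM DTT. Binding run at 25 °C in 20 mM Tris-HCl pH 8.0, 150 mM NaCl, 0.2 mM TCEP, 0.02% P20, 1−2% DMSO. Compound injected at 6−12 concentrations for 60−120 s at 50 μL/min, dissociation followed 120−1200 s. Sensorgrams double-referenced, globally fitted to 1:1 model.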
# [9] = biological target: T1, Eukaryotic initiation factor 4A-III; assay: Binding affinity to full-length human recombinant His6-tagged eIF4A3 expressed in Escherichia coli BL21(DE3) assessed as association rate constant by surface plasmon resonance assay
# How it was run: (§2)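 eIF4A3 amine-coupled to a CM7 sensor chip (5000–10 000 RU) in HBS-P+ with 1 mM DTT. Binding was run at 25 °C in 20 mM Tris-HCl pH 8.0, 150 mM NaCl, 0.2 mM TCEP, 0.02% P20 and 1–2% DMSO. Compound series of 6–12 concentrations were injected for 60–120 s at 50 μL/min, with dissociation followed for 120–1200 s. Sensorgrams were double-referenced and globally fitted to a 1:1 model.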
# [10] = biological target: T1, Eukaryotic initiation factor 4A-III; assay: Binding affinity to full-length human recombinant His6-tagged eIF4A3 expressed in Escherichia coli BL21(DE3) assessed as dissociation rate constant by surface plasmon resonance assay; how it was run: as §2
# [11] = biological target: T1, Eukaryotic initiation factor 4A-III; assay: Binding affinity to full-length human recombinant His6-tagged eIF4A3 expressed in Escherichia coli BL21(DE3) assessed as dissociation half life by surface plasmon resonance assay; how it was run: as §2
structure (smiles),measurement,setting,value
Cc1c(C(=O)N2CCN(C(=O)c3ccc(Br)cc3)[C@@H](c3ccc(Cl)cc3)C2)cnn1-c1cccc(C#N)c1,IC50,[1],0.26 µM
same,fold change (FC),[2],3.69
same,fold change (FC),[3],2.72
same,IC50,[4],> 100 µM
same,IC50,[5],> 100 µM
same,IC50,[6],> 100 µM
same,IC50,[7],> 100 µM
same,Kd,[8],0.043 µM
same,K,[9],1.6 ×10⁴ /M/s
same,K,[10],6.9 ×10⁻⁴ /s
same,T1/2,[11],16.8 min
